We go through one molecule from ChEMBL document CHEMBL1154419, “Pharmacodynamic effects of telavancin against methicillin-resistant and methicillin-susceptible Staphylococcus aureus strains in the presence of human albumin or serum and in an in vitro kinetic model” (Antimicrob Agents Chemother, 2007).

The test system of data set [1] is Staphylococcus aureus. Kind of data set: Antibacterial activity against methicillin-susceptible Staphylococcus aureus ATCC 13709 assessed as bacterial killing at 0.5 to 50 times MIC after 24 hrs in presence of 50% human serum. The format is functional, organism-based.
The test system of data set [2] is Staphylococcus aureus. As to the kind of experiment: Antibacterial activity against methicillin-resistant Staphylococcus aureus ATCC 33591 assessed as bacterial killing at 50 times MIC after 24 hrs. The format is functional, organism-based. Summed up: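 Static time-kill in M-H broth, in M-H broth with 40 g/liter fatty-acid-free purified human albumin, or in M-H broth with inactivated 50% human serum. Inoculum approx. 5 × 10⁵ CFU/ml, drug at 0.5, 1, 2.5, 5, 10, 25 and 50× MIC, 37°C. Samples at 0, 3, 6, 12 and 24 h plated on blood agar, counted after 24 h. Detection limit 5 × 10¹ CFU/ml. Run in duplicate.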

The subject of data set [3] is Staphylococcus aureus. As to the kind of experiment: Antibacterial activity against methicillin-susceptible Staphylococcus aureus ATCC 13709 assessed as bacterial killing at 10 times MIC after 6 hrs in PBS-nutrient depleted medium. The format is functional, organism-based.
The subject of data set [4] is Staphylococcus aureus. As to the kind of experiment: Antibacterial activity against methicillin-resistant Staphylococcus aureus ATCC 33591 assessed as change in bacterial burden at 1 mg/liter after 2 hrs. It counts as functional. In a few lines: (§1)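 In vitro kinetic model: spinner flask with 0.45-μm filter and prefilter, stirred, M-H broth at 37°C, starting inoculum approx. 5 × 10⁵ CFU/ml. Single initial drug dose of 1.0 to 40 mg/liter, with flow set to give a half-life of approx. 8 h. Viable counts at 0, 2, 4, 6, 8, 12 and 24 h. Duplicate runs per strain and concentration.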

Data set [5] deals with Staphylococcus aureus. As to the kind of experiment: Antibacterial activity against methicillin-susceptible Staphylococcus aureus ATCC 13709 assessed as change in bacterial burden at 5 mg/liter after 2 hrs. It counts as functional.
Data set [6] deals with Staphylococcus aureus. As to the kind of experiment: Antibacterial activity against methicillin-resistant Staphylococcus aureus ATCC 33591 assessed as change in bacterial burden at 2.5 mg/liter after 6 hrs. It counts as functional. Summed up:
as §1

Data set [7] deals with Staphylococcus aureus. Kind of data set: Antibacterial activity against methicillin-susceptible Staphylococcus aureus ATCC 13709 assessed as change in bacterial burden at 10 mg/liter after 8 hrs. The format is functional.
For data set [8], the system named is Staphylococcus aureus. Kind of data set: Antibacterial activity against methicillin-susceptible Staphylococcus aureus ATCC 13709 assessed as bacterial regrowth at 40 mg/liter Cmax. It counts as functional, organism-based.
In data set [9] the test system is Staphylococcus aureus. Kind of data set: Antibacterial activity against methicillin-resistant Staphylococcus aureus ATCC 33591 assessed as change in bacterial burden at 20 mg/liter after 8 hrs. The format is functional. Summed up: as §1
Data set [10] is described as follows: Cmax in human serum at 7.5 mg/kg. It counts as ADME, organism-based. Set-up: dose 7.5 mg/kg.
Data set [11] is described as follows: Cmax in human at 10 mg/kg once daily. The format is ADME, organism-based. Set-up: dose 10 mg/kg. The settings on record: in vivo.
The subject of data set [12] is Staphylococcus aureus. As to the kind of experiment: Antibacterial activity against methicillin-resistant Staphylococcus aureus ATCC 33591 assessed as change in bacterial burden at 5 mg/liter after 8 hrs. The format is functional. Summed up:
as §1

The test system of data set [13] is Staphylococcus aureus. As to the kind of experiment: Antibacterial activity against methicillin-resistant Staphylococcus aureus ATCC 33591 assessed as change in bacterial burden at 20 mg/liter after 4 hrs. It counts as functional. Summed up: as §1
Data set [14] deals with Staphylococcus aureus. Kind of data set: Antibacterial activity against methicillin-resistant Staphylococcus aureus ATCC 33591 assessed as change in bacterial burden at 5 mg/liter after 6 hrs. It counts as functional. Summed up:
as §1

Data set [15] concerns Staphylococcus aureus. Kind of data set: Antibacterial activity against methicillin-resistant Staphylococcus aureus ATCC 33591 after 18 to 24 hrs by macrodilution technique. It counts as functional. In a few lines:
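Broth macrodilution per CLSI, run in triplicate on separate occasions. Twofold serial drug dilutions in broth, inoculum approx. 5 × 10⁵ CFU/ml, 37°C for 18 to 24 h. MIC taken as the lowest concentration with no visible growth.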

Data set [16] can be described thus: AUC (0 to 24 hrs) in human at 10 mg/kg once daily. The settings on record: plasma. On the set-up: time < 24 hr, dose 10 mg/kg. The format is ADME, organism-based.
Data set [17] concerns Staphylococcus aureus. Kind of data set: Antibacterial activity against methicillin-susceptible Staphylococcus aureus ATCC 13709 assessed as change in bacterial burden at 20 mg/liter after 8 hrs. It counts as functional. Summed up:
as §1

Values after ≈ are worked out from the molar mass of the structure shown. Active and inactive are the calls of the source. No cut-off for these calls is given here.

As to `CCCCCCCCCCNCCN[C@@]1(C)C[C@H](O[C@H]2[C@H](Oc3c4cc5cc3Oc3ccc(cc3Cl)[C@@H](O)[C@@H](NC(=O)[C@@H](CC(C)C)NC)C(=O)N[C@@H](CC(N)=O)C(=O)N[C@H]5C(=O)N[C@H]3C(=O)N[C@H](C(=O)N[C@H](C(=O)O)c5cc(O)c(CNCP(=O)(O)O)c(O)c5-c5cc3ccc5O)[C@H](O)c3ccc(c(Cl)c3)O4)O[C@H](CO)[C@@H](O)[C@@H]2O)O[C@@H](C)[C@H]1O` [TELAVANCIN], the outcome with Staphylococcus aureus [1], in the data set with Staphylococcus aureus [2], in the data set on Staphylococcus aureus [3] and with Staphylococcus aureus [8] was Active. Moreover, the deltalog10CFU/ml is -1 in the data set on Staphylococcus aureus [4]; -1.2 in the data set with Staphylococcus aureus [5]; -2.7 with Staphylococcus aureus [6]; -4.3 in the data set with Staphylococcus aureus [7]; -3.5 in the data set with Staphylococcus aureus [9]; -3.6 in the data set with Staphylococcus aureus [12]. The results for the deltalog10CFU/ml in the data set on Staphylococcus aureus [13], with Staphylococcus aureus [14] and in the data set on Staphylococcus aureus [17] were -2.1, -3.1 and -4.6, respectively. Besides, the figures for the Cmax in [10] and in [11] were 60000 ng/mL and 5200 ng/mL, respectively. For the same molecule, in the data set with Staphylococcus aureus [15], inhibition of growth (MIC) required 1 µg/mL (≈ 0.57 µM). The molecule further registered an AUC at 24 h in data set [16] of 51000 ng·h/mL.
